Screening data (PubChem BioAssay)
Most compounds without a hit are left out; they make up all but 2.7% or so of the library.
HTRA1 inhibitor – inhibitors of human serine peptidase HTRA1. inhibition, % at 5.96 µM. AID 504803. recombinant HTRA1, FP-rhodamine activity-based probe, fluorescence polarization. Q92743. 340,000 tested, 0.5% active; in the data active = inhibition above about 36%;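 note: 0% = enzyme with DMSO and 100% = wells lacking enzyme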
Target sequence (Q92743 whole entry, looked up): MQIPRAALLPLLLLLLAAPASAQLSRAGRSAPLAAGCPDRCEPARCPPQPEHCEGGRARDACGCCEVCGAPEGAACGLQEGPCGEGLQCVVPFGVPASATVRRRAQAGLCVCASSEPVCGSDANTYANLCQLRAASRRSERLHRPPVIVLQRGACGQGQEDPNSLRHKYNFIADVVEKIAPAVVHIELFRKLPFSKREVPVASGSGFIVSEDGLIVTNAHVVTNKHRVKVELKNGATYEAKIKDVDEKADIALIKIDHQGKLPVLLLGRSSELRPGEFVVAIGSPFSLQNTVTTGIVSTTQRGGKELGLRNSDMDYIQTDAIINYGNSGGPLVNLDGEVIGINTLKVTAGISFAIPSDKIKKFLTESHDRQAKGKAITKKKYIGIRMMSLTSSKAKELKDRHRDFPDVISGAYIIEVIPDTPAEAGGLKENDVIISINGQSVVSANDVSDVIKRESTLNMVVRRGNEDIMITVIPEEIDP
TCR-CD3 inh – inhibitors of human TCR-CD3 interaction; TAMRA-labeled TCR probe fluorescence, biochemical; inhibition, % at 9.4 µM; 360,000 tested, 0.37% active; in the data active = inhibition above about 19%;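 note: recombinant mutant TCR 2C K166C tagged with TAMRA read by polarization; 0% = receptor in buffer alone and 100% = receptor with positive control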
PRMT1 inh – blocks human protein arginine methyltransferase 1 | recombinant PRMT1, activity-based probe fluorescence polarization | inhibition, % at 2.79 µM | AID 652257 | 370,000 tested, 1.3% active | Q99873;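 active = inhibition above about 21% made by adding two undisclosed values, limit read from the data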
ABHD4 inh – inhibits mouse alpha/beta hydrolase domain 4; 370,000 tested, 0.54% active; AID 720543; purified mABHD4, FP-Rh probe fluorescence polarization; inhibition, % at 8.92 µM;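 active = inhibition exceeding the mean over every tested compound plus 3 SD, cut at about 30% in these data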;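 note: 0% = plate median of compound wells and 100% = S159A mutant with DMSO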
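Assay system: wild-type mouse ABHD4 protein; compound: single nominal dose of 8.92 µM, 0.89% DMSO final; schedule: 45 min + 60 min at 25 °C; measured by: FP readout, ex 525 nm / em 598 nm; evaluation: % inhibition of FP-Rh probe binding versus controls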
SIAE inh – blocks human sialic acid acetylesterase; Q9HAT2; SIAE FP-Rh probe binding, fluorescence polarization; inhibition, % at 9.66 µM; 370,000 tested, 0.69% active; AID 1053197;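 active = inhibition above a cutoff: mean of compounds within the control limits plus 3 SD of those, cut at about 17% in these data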;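 note: 0% = plate median of compound wells and 100% = probe without SIAE protein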
PRMT1 confirm – PRMT1 (human) inhibition, FP confirmation. shares compounds with PRMT1 inh. recombinant His-PRMT1, activity-based probe fluorescence polarization. inhibition, % at 2.79 µM. 3,300 tested, 42% active;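 active = mean inhibition across replicates above the hit cutoff derived for the earlier primary screen, cut at about 22% in these data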
Active calls of the source: *.

`COc1ccc(S[C@]2(C(=O)N3CCCC3)CC(=O)N(C(=O)Nc3ccc(C)c(Cl)c3)[C@@H]2c2ccc(OC)cc2)cc1` gave PRMT1 inh 3, ABHD4 inh -3 and SIAE inh -2.
For Cn1c(N)c(C(=O)COC(=O)c2ccccc2C(=O)c2ccc(Cl)c([N+](=O)[O-])c2)c(=O)n(C)c1=O the results were HTRA1 inhibitor 5.
Screening COc1ccccc1Cc1c(-c2ccco2)nc2ccc(Cl)cn12 returned TCR-CD3 inh 2, PRMT1 inh 28*, ABHD4 inh 8, SIAE inh 2 and PRMT1 confirm 13.
For Cc1cc(O)ccc1Nc1nc(-c2sc(N)nc2C)cs1 the results were HTRA1 inhibitor 26, TCR-CD3 inh -7, PRMT1 inh 34*, ABHD4 inh 16, SIAE inh 5 and PRMT1 confirm 14.
Screening CC(C)Nc1nc(NCCN2CCNC2=O)c2sccc2n1 returned TCR-CD3 inh 1, PRMT1 inh 40*, ABHD4 inh 12, SIAE inh 4 and PRMT1 confirm -6.
Screening c1ccc(NNC2=NCCS2)cc1 returned HTRA1 inhibitor 0, TCR-CD3 inh -1, PRMT1 inh 29*, ABHD4 inh 0, SIAE inh -5 and PRMT1 confirm 1.
`CCOC(=S)SCC(=O)Nc1nc(C)c(C)s1` gave HTRA1 inhibitor 3, TCR-CD3 inh -7, PRMT1 inh 50*, ABHD4 inh 8, SIAE inh 3 and PRMT1 confirm 39*.
`COC(=O)C(C)Sc1n[nH]c(=S)s1` (stereo not given) gave HTRA1 inhibitor -5, TCR-CD3 inh 6, PRMT1 inh 35*, ABHD4 inh 6, SIAE inh -4 and PRMT1 confirm 3.
Screening Cc1ccc(/C=C/C(=O)Nc2nccs2)o1 returned HTRA1 inhibitor -4, TCR-CD3 inh -5, PRMT1 inh 29*, ABHD4 inh 19, SIAE inh 3 and PRMT1 confirm 5.
`CCCC(C)Sc1nc2c([nH]1)c(=S)n(C)c(=O)n2C` (stereo not given) gave HTRA1 inhibitor 2, TCR-CD3 inh -1, PRMT1 inh -3, ABHD4 inh 4 and SIAE inh 6.
For CCOC(=O)[C@]12CCC=C1N(Cc1ccc(Cl)cc1Cl)C(=O)[C@H](CC(=O)NCCCOC)C2 the results were TCR-CD3 inh -5, PRMT1 inh 0, ABHD4 inh -3 and SIAE inh 2.
Screening CC(=NNC(=S)N1CC2CCC(CC2)C1)c1ccccn1 returned HTRA1 inhibitor 13, TCR-CD3 inh 0, PRMT1 inh 37*, ABHD4 inh 3, SIAE inh 2 and PRMT1 confirm -3.
Screening COc1ccc(C2COc3cc(O)ccc3C2)c(OC)c1O (stereo not given) returned HTRA1 inhibitor -6, TCR-CD3 inh -10, PRMT1 inh 4, ABHD4 inh 2 and SIAE inh 5.
`CCN(C)C(=O)CN1C(=O)C2CCCCN2C(=O)c2ccccc21` (stereo not given) gave PRMT1 inh 1, ABHD4 inh 1 and SIAE inh 4.
CCn1cc(C(=O)O)c(=O)c2cnc(N3CCN(C(=S)NC(=O)c4ccc(F)c(F)c4)CC3)nc21 was read as HTRA1 inhibitor 2, TCR-CD3 inh -3, PRMT1 inh -5, ABHD4 inh -5 and SIAE inh 6.
`Cc1ccc(NC(=O)c2nc(S(=O)(=O)Cc3ccccc3)ncc2Cl)cc1` gave HTRA1 inhibitor -2, TCR-CD3 inh 1, PRMT1 inh 38*, ABHD4 inh -15, SIAE inh 5 and PRMT1 confirm 23*.
Screening COc1ccc(Cn2cc(CN3[C@@H](c4ccccc4)COc4cc(Br)ccc4S3(=O)=O)nn2)cc1 returned TCR-CD3 inh 0, PRMT1 inh -6, ABHD4 inh -1 and SIAE inh -2.
`CCOc1ccc(/C=C2\NCCc3cc(OCC)c(OCC)cc32)cc1OCC` gave PRMT1 inh -2, ABHD4 inh 3 and SIAE inh -4.
For NC(=S)NN=C1c2cc(S(=O)(=O)N3CCOCC3)ccc2-c2ccc(S(=O)(=O)N3CCOCC3)cc21 the results were HTRA1 inhibitor -3, TCR-CD3 inh -6, PRMT1 inh 30*, ABHD4 inh -1, SIAE inh -3 and PRMT1 confirm 7.
Screening O=C(NCC(F)(F)F)c1ccc(S(=O)(=O)N2CCN(C(=O)C3CCCO3)CC2)cc1 (stereo not given) returned HTRA1 inhibitor 0, TCR-CD3 inh 8, PRMT1 inh 70*, ABHD4 inh 10, SIAE inh 1 and PRMT1 confirm 1.
Screening CC(C)c1ccc(/C=N/n2c(-c3ccccc3)n[nH]c2=S)cc1 returned HTRA1 inhibitor -12, TCR-CD3 inh -14, PRMT1 inh 51*, ABHD4 inh -10, SIAE inh 4 and PRMT1 confirm 21*.
Screening Nn1c(SCC(=O)Nc2ccc(C(=O)O)cc2)nnc1-c1ccco1 returned PRMT1 inh -1, ABHD4 inh 5 and SIAE inh 4.
COC(=O)c1ccc2nc(-c3ccco3)c(Cc3ccsc3)n2c1 was read as TCR-CD3 inh 8, PRMT1 inh 33*, ABHD4 inh 7, SIAE inh 3 and PRMT1 confirm 37*.
For O=C(Nc1cccc(S(=O)(=O)N2CCCC2)c1)[C@H]1C[C@H](O)[C@@H](CO)O1 the results were TCR-CD3 inh -7, PRMT1 inh 0, ABHD4 inh 7 and SIAE inh 0.
Screening NC(=O)C[n+]1cccc2ccccc21 returned HTRA1 inhibitor 4, TCR-CD3 inh 9, PRMT1 inh 55*, ABHD4 inh -7, SIAE inh 6 and PRMT1 confirm 10.
Screening Cc1ccc(/C=N/N2CCN(Cc3ccc(Cl)cc3)CC2)o1 returned HTRA1 inhibitor -4, TCR-CD3 inh -2, PRMT1 inh 42*, ABHD4 inh 10, SIAE inh -1 and PRMT1 confirm -7.
O=C(CSc1nc2ccccc2o1)NN=C/C=C/c1ccccc1 was read as PRMT1 inh 15, ABHD4 inh 5 and SIAE inh 4.
